This note sets out measurements from ChEMBL document CHEMBL1914440, “Discovery of potent, selective, and orally bioavailable alkynylphenoxyacetic acid CRTH2 (DP2) receptor antagonists for the treatment of allergic inflammatory diseases” (J Med Chem, 2011).

Data set [1] can be described thus: Clearance in BALB/c mouse at 5 mg/kg, po by LC/MS/MS analysis. Set-up: dose 5 mg/kg, route oral. The data set is classed as ADME, organism-based. The settings on record: in vivo.
Data set [2] concerns the target T1, Prostaglandin D2 receptor 2 (Homo sapiens, UniProt Q9Y5Y4).
T1 sequence (Q9Y5Y4 whole entry): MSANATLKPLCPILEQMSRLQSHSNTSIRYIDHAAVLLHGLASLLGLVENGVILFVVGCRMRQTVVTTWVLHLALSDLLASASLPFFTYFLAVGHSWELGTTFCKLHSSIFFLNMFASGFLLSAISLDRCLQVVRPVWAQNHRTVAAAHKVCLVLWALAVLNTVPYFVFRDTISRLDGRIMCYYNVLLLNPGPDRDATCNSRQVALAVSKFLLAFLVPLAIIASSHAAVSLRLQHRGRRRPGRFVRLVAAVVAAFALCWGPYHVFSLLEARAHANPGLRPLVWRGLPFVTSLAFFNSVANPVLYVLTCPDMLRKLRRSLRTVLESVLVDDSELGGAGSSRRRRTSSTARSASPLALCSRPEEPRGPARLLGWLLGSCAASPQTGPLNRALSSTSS
Nature of the data set: Displacement of [3H]PGD2 from human CRTH2 expressed in chinese hamster CHO cells by liquid scintillation counting. Type of data set: cell-based. The method in brief:
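Scintillation proximity competition assay: 2–5 μg human CRTH2 cell membranes, 1.5 nM [3H]PGD2, WGA-SPA beads, 10 mM HEPES/KOH pH 7.4, 10 mM MnCl2, protease inhibitors, 1% DMSO; 90 min, room temperature, shaking. Nonspecific binding defined with 1 μM PGD2. Ki by Cheng–Prusoff, mean of ≥3 independent dose–response experiments.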
A general note: In a radioligand displacement assay an active substance lowers the binding of a labelled ligand.

Data set [3] in a line: Lipophilicity, log D of the compound at pH 7.4. Type of data set: physicochemical. The settings on record: buffer.
Data set [4] can be described thus: Apparent permeability across human Caco2 cells at 1 uM after 2 hrs by LC/MS/MS analysis. Type of data set: ADME, cell-based. The note with it: Caco-2. For orientation: Caco-2 cells form a polarised layer with tight junctions and transporters.
Data set [5] can be described thus: Percentage unbound in mouse plasma. Type of data set: ADME, cell-free.
The nature of data set [6]: Half life in BALB/c mouse at 1 mg/kg, iv and 5 mg/kg, po by LC/MS/MS analysis. The data set is classed as ADME, organism-based. The note with it: in vivo.
A short description of data set [7]: Percentage unbound in rat plasma. Type of data set: ADME, cell-free.
Data set [8] can be described thus: Thermodynamic solubility of the compound in aqueous solution at pH 7.4. The data set is classed as physicochemical. The note with it: read-out: Therm_solubility.
Data set [9] can be described thus: Percentage unbound in human plasma. Type of data set: ADME, cell-free.
A short description of data set [10]: Half life in Sprague-Dawley rat at 1 mg/kg, iv and 5 mg/kg, po by LC/MS/MS analysis. Type of data set: ADME, organism-based. The note with it: in vivo.
The nature of data set [11]: Intrinsic clearance in rat liver microsomes assessed per mg of protein at 1 uM by LC/MS/MS analysis. Type of data set: ADME, Microsome. (Microsomes from liver hold many membrane-bound enzymes, among them those of drug oxidation.)
Data set [12] in a line: Intrinsic clearance in human liver microsomes assessed per mg of protein at 1 uM by LC/MS/MS analysis. Type of data set: ADME, Microsome.
Data set [13] can be described thus: Thermodynamic solubility of the compound in 50 mM phosphate buffered saline at pH 7.4. The data set is classed as physicochemical. The note with it: read-out: Therm_solubility. The method in brief: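 Thermodynamic solubility measured in 50 mM PBS at pH 7.4.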

Structures are written as SMILES. ≈ marks a conversion by molar mass, not a printed value.

A word on the CL/F: it is clearance divided by bioavailability, as obtained after extravascular dosing. As usually defined, the Ki is a dissociation constant, usually derived from enzyme kinetics or from competition with a known ligand. A high value points to weaker binding. As a reminder, the logD is the decadic logarithm of the distribution of all forms, ionised or not, between an organic phase and buffer at a given pH. The low end stands for lower lipophilicity, the high end for higher lipophilicity. What is called Papp is a coefficient for how fast a substance crosses the barrier. What is called fraction unbound is free concentration divided by total concentration. The low end stands for little free substance, the high end for much free substance. As a reminder, the half-life is how long it takes for the measured level to halve. In [1], `CN(C)S(=O)(=O)c1cncc(C#Cc2cc(Cl)ccc2OCC(=O)O)c1` gave a CL/F of 13.3 mL/min/kg. For the same compound, the affinity in [2], expressed as Ki, was 37 nM. This compound gave a logD in data set [3] of -1.4. The apparent permeability coefficient (Papp) at 2 h, 1 µM in data set [4] turned out to be 1.8 ×10⁻⁶ cm/s. For the same compound, the fraction unbound in data set [5] came out at 0.034; in data set [7], 0.057; in data set [9] it was 0.033. For the same compound, the half-life in data set [6] is 4.4 h. For the same compound, the solubility thermodynamic in data set [8] came out at 193 µg/mL (≈ 489 µM).
As a reminder, the microsomal CLint is the rate of metabolic loss divided by the concentration. Lower therefore signals slow turnover. `CCCS(=O)(=O)c1cccc(C#Cc2cc(Cl)ccc2OCC(=O)O)c1` had a CL/F in [1] of 5 mL/min/kg. Besides, in data set [2], the Ki was 9 nM. Moreover, the Papp at 2 h, 1 µM in [4] worked out at 11.8 ×10⁻⁶ cm/s. Besides, the fraction unbound came to 0.024 in [5], 0.01 in data set [7] and 0.008 in data set [9]. For the same compound, the half-life in data set [6] is 2.2 h; in data set [10], 4.4 h. Moreover, the microsomal CLint at 1 µM in [11] was below 10 µL/min/mg; in data set [12], 11 µL/min/mg. For the same compound, the solubility thermodynamic in data set [13] was 760 µg/mL (≈ 1930 µM).
